# Active and inactive are the calls of the source. The calls are words filed in the database; no cut-off is given here.
# How the values were obtained:
# [1] = test system: Erwinia amylovora; assay: Bactericidal activity against Erwinia amylovora 295/93 assessed as growth inhibition in King's B full medium measured at pH 7.2 after overnight incubation by suspension culture assay; assay type: functional
# In short: (§1)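 Growth inhibition in suspension culture in King's B medium (peptone, K2HPO4, MgSO4, glycerol; pH 7.2). Overnight culture diluted to OD600 0.2, compound added from stocks in ethanol or DMSO (up to 5% v/v) beside solvent controls; 28 °C, 200 rpm; OD600 read at 0–8 h every 2 h and at 15 or 24 h. MIC = lowest concentration giving complete growth inhibition after overnight incubation; at least triplicate.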
# [2] = test system: Erwinia amylovora; assay: Bactericidal activity against Erwinia amylovora bv.4 assessed as growth inhibition after 10 min; assay type: functional; conditions: bv.4, 10 min
# [3] = test system: Erwinia amylovora; assay: Bactericidal activity against Erwinia amylovora 295/93 assessed as growth inhibition applied as spray solution; assay type: functional, organism-based
# [4] = test system: Erwinia amylovora; assay: Bactericidal activity against Erwinia amylovora 295/93 assessed as colony growth inhibition at 25 uM at pH 4.5 by plating assay in presence of 0.5 mg/l mushroom tyrosinase; assay type: functional, organism-based
# [5] = Activity of Agaricus bisporus (mushroom) tyrosinase assessed as drug oxidation by photometric analysis; assay type: ADME
# [6] = test system: Erwinia amylovora; assay: Bactericidal activity against Erwinia amylovora 295/93 assessed as colony growth inhibition at 25 uM at pH 7.2 by plating assay in presence of 0.5 mg/l mushroom tyrosinase; assay type: functional, organism-based
# [7] = test system: Erwinia amylovora; assay: Bactericidal activity against Erwinia amylovora 295/93 assessed as growth inhibition at 10 uM preincubated for 1 hr with visible light by suspension culture assay; assay type: functional, organism-based
# In short: (§2)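 1 mM stock in ethanol exposed for 1 h to bright sunlight (UV plus visible) or to sunlight behind a UV-blocking glass screen; dark-kept solution as control. Added at nominal 10 μM to growing E. amylovora suspension cultures; growth followed by OD600.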
# [8] = test system: Erwinia amylovora; assay: Bactericidal activity against Erwinia amylovora 295/93 assessed as growth inhibition at 10 uM preincubated for 1 hr with UV/visible light by suspension culture assay; assay type: functional, organism-based; in short: as §2
# [9] = test system: Erwinia amylovora; assay: Bactericidal activity against mixture of two strains of Erwinia amylovora 295/93 and 763 inoculated in Malus x domestica cv. Gala flowers assessed as prevention of infection at 0.01 mM applied two times at 2 hr after bacterial exposure measured after 8 to 10 days by In vitro flower inoculation assay; assay type: functional, 295/93/763
# In short: (§3)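 Gala flowers (balloon stage, from greenhouse-forced potted trees) opened on 10% sucrose at 28 °C for 24 h, in series of 20. Each inoculated with 1 μL of a 1×10^7 CFU/mL mix of strains 295/93 and 763 on the styles. After 2 h, sprayed twice with 150 μL; water as negative control. Kept at 70% humidity and 22 °C, with a water-plus-fungicide spray at day 2. Infected flowers per series scored at 8–10 days; assay valid only if water controls reached ≥50% infection.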
# [10] = test system: Erwinia amylovora; assay: Bactericidal activity against 2x10^8 CFU/mL Erwinia amylovora 295/93 cells assessed as late restarting of growth from surviving cells at <10 uM by suspension culture assay; assay type: functional, organism-based
# [11] = test system: Erwinia amylovora; assay: Bactericidal activity against Erwinia amylovora 295/93 at 10 uM after 30 min; assay type: functional, organism-based
# In short: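 Bactericidal versus bacteriostatic test: about 10^5 E. amylovora cells in suspension culture exposed to 10 μM for 30 min, then plated on King's B medium to check for surviving colonies.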
# [12] = test system: Escherichia coli; assay: Bactericidal activity against Escherichia coli assessed as growth inhibition at pH 7.2 by suspension culture assay; assay type: functional; in short: as §1
# [13] = test system: Pseudomonas fluorescens; assay: Bactericidal activity against Pseudomonas fluorescens A506 assessed as growth inhibition at pH 7.2 by suspension culture assay; assay type: functional; in short: as §1
# [14] = test system: Bacillus subtilis; assay: Bactericidal activity against Bacillus subtilis NCTC 10315 assessed as growth inhibition at pH 7.2 by suspension culture assay; assay type: functional; in short: as §1
# [15] = test system: Pectobacterium carotovorum; assay: Bactericidal activity against Pectobacterium carotovorum NCPB 312 assessed as growth inhibition at pH 7.2 by suspension culture assay; assay type: functional; in short: as §1
# [16] = test system: Erwinia piriflorinigrans; assay: Bactericidal activity against Erwinia piriflorinigrans 5888 assessed as growth inhibition at pH 7.2 by suspension culture assay; assay type: functional; in short: as §1
# [17] = test system: Pantoea agglomerans; assay: Bactericidal activity against Pantoea agglomerans 599 assessed as growth inhibition at pH 7.2 by suspension culture assay; assay type: functional; in short: as §1
# [18] = test system: Erwinia billingiae; assay: Bactericidal activity against Erwinia billingiae 6830 assessed as growth inhibition at pH 7.2 by suspension culture assay; assay type: functional; in short: as §1
# [19] = test system: Erwinia amylovora; assay: Bactericidal activity against Erwinia amylovora 385R assessed as growth inhibition at pH 7.2 by suspension culture assay; assay type: functional; in short: as §1
# [20] = test system: Erwinia amylovora; assay: Bactericidal activity against Erwinia amylovora 363 assessed as growth inhibition at pH 7.2 by suspension culture assay; assay type: functional; in short: as §1
# [21] = test system: Erwinia amylovora; assay: Bactericidal activity against Erwinia amylovora 237R assessed as growth inhibition at pH 7.2 by suspension culture assay; assay type: functional; in short: as §1
# [22] = test system: Erwinia amylovora; assay: Bactericidal activity against Erwinia amylovora 295/93 assessed as inhibition of bacterial growth under infection conditions in hrp gene expression inducing medium at pH 7.0 after overnight incubation by suspension culture assay; assay type: functional
# In short: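 E. amylovora 295/93 started at OD600 0.2, 28 °C with shaking, OD600 followed. MIC = lowest concentration completely inhibiting growth after overnight incubation, beside solvent controls.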
# [23] = test system: Erwinia amylovora; assay: Bactericidal activity against Erwinia amylovora 295/93 assessed as growth inhibition at pH 4.5 after overnight incubation by suspension culture assay; assay type: functional
# In short: (§4)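 E. amylovora 295/93 grown in King's B medium brought to pH values between 4 and 8 with 1 M HCl or NaOH before sterilisation. Culture set to OD600 0.2, 28 °C, 200 rpm, OD600 monitored over time; solvent controls run in parallel.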
# [24] = test system: Erwinia amylovora; assay: Bactericidal activity against Erwinia amylovora 295/93 assessed as growth inhibition at 2.5 uM at pH 4.0 to 8.0 by suspension culture assay; assay type: functional, organism-based; in short: as §4
# [25] = test system: Erwinia tasmaniensis; assay: Bactericidal activity against Erwinia tasmaniensis 37/10 assessed as growth inhibition at pH 7.2 by suspension culture assay; assay type: functional; in short: as §1
# [26] = test system: Erwinia pyrifoliae; assay: Bactericidal activity against Erwinia pyrifoliae 4171 assessed as growth inhibition at pH 7.2 by suspension culture assay; assay type: functional; in short: as §1
# [27] = test system: Erwinia amylovora; assay: Bactericidal activity against Erwinia amylovora 894 assessed as growth inhibition at pH 7.2 by suspension culture assay; assay type: functional; in short: as §1
# [28] = test system: Erwinia amylovora; assay: Bactericidal activity against Erwinia amylovora 893 assessed as growth inhibition at pH 7.2 by suspension culture assay; assay type: functional; in short: as §1
# [29] = test system: Erwinia amylovora; assay: Bactericidal activity against Erwinia amylovora 872 assessed as growth inhibition at pH 7.2 by suspension culture assay; assay type: functional; in short: as §1
# [30] = test system: Erwinia amylovora; assay: Bactericidal activity against Erwinia amylovora 871 assessed as growth inhibition at pH 7.2 by suspension culture assay; assay type: functional; in short: as §1
# [31] = test system: Erwinia amylovora; assay: Bactericidal activity against Erwinia amylovora 846 assessed as growth inhibition at pH 7.2 by suspension culture assay; assay type: functional; in short: as §1
# [32] = test system: Erwinia amylovora; assay: Bactericidal activity against Erwinia amylovora 797 assessed as growth inhibition at pH 7.2 by suspension culture assay; assay type: functional; in short: as §1
# [33] = test system: Erwinia amylovora; assay: Bactericidal activity against Erwinia amylovora 793 assessed as growth inhibition at pH 7.2 by suspension culture assay; assay type: functional; in short: as §1
# [34] = test system: Erwinia amylovora; assay: Bactericidal activity against Erwinia amylovora 792 assessed as growth inhibition at pH 7.2 by suspension culture assay; assay type: functional; in short: as §1
# [35] = test system: Erwinia amylovora; assay: Bactericidal activity against Erwinia amylovora 782 assessed as growth inhibition at pH 7.2 by suspension culture assay; assay type: functional; in short: as §1
# [36] = test system: Erwinia amylovora; assay: Bactericidal activity against Erwinia amylovora 657 assessed as growth inhibition at pH 7.2 by suspension culture assay; assay type: functional; in short: as §1
# [37] = test system: Erwinia amylovora; assay: Bactericidal activity against Erwinia amylovora 627 assessed as growth inhibition at pH 7.2 by suspension culture assay; assay type: functional; in short: as §1
# [38] = test system: Erwinia amylovora; assay: Bactericidal activity against Erwinia amylovora 562 assessed as growth inhibition at pH 7.2 by suspension culture assay; assay type: functional; in short: as §1
# [39] = test system: Erwinia amylovora; assay: Bactericidal activity against Erwinia amylovora 513 assessed as growth inhibition at pH 7.2 by suspension culture assay; assay type: functional; in short: as §1
# [40] = test system: Erwinia amylovora; assay: Bactericidal activity against mixture of two strains of Erwinia amylovora 295/93 and 763 inoculated in Malus x domestica cv. Gala flowers assessed as prevention of infection at 0.06% applied two times at 2 hr after bacterial exposure measured after 8 to 10 days by In vitro flower inoculation assay; assay type: functional, 295/93/763; in short: as §3
compound,measurement,setting,value
O=C1C(O)=C(C2=C(O)C(=O)c3ccccc3C2=O)C(=O)c2ccccc21,MIC,[1],inactive
O=C1c2ccccc2C(=O)c2c1ccc(O)c2O,MIC,[1],inactive
O=C1C=CC(=O)C=C1 [BENZOQUINONE],MIC,[2],10 µM
same,MIC,[1],100 µM
Cc1cc(O)c2c(c1)C(=O)c1cc(O)cc(O)c1C2=O,MIC,[1],inactive
O=C(O)c1cc(O)c2c(c1)C(=O)c1cccc(O)c1C2=O,MIC,[1],inactive
O=C1c2cccc(O)c2C(=O)c2c(O)cc(CO)cc21,MIC,[1],inactive
CC1=C(C)C(=O)C(C)=C(C)C1=O,MIC,[1],inactive
O=C1C=CC(=O)c2c(O)ccc(O)c21 [NAPHTHAZALIN],MIC,[1],10 µM
CC1=CC(=O)c2ccccc2C1=O [MENADIONE],MIC,[1],250 µM
O=C1C=CC(=O)c2c(O)cccc21 [JUGLONE],growth inhibition (GI),[3],Active
same,growth inhibition (GI),[4],Active
same,Activity,[5],Active
same,growth inhibition (GI),[6],inactive
same,growth inhibition (GI),[7],Active
same,growth inhibition (GI),[8],inactive
same,Efficacy,[9],67%
same,Activity,[10],Active
same,Activity,[11],Active
same,MIC,[12],1000 µM
same,MIC,[13],> 1000 µM
same,MIC,[14],50 µM
same,MIC,[15],500 µM
same,MIC,[16],500 µM
same,MIC,[17],500 µM
same,MIC,[18],1000 µM
same,MIC,[19],10 µM
same,MIC,[20],20 µM
same,MIC,[21],10 µM
same,MIC,[22],5 µM
same,MIC,[23],2.5 µM
same,growth inhibition (GI),[24],inactive
same,MIC,[1],10 µM
same,MIC,[25],500 µM
same,MIC,[26],20 µM
same,MIC,[27],10 µM
same,MIC,[28],10 µM
same,MIC,[29],20 µM
same,MIC,[30],10 µM
same,MIC,[31],20 µM
same,MIC,[32],20 µM
same,MIC,[33],10 µM
same,MIC,[34],10 µM
same,MIC,[35],10 µM
same,MIC,[36],10 µM
same,MIC,[37],20 µM
same,MIC,[38],10 µM
same,MIC,[39],10 µM
O=C1C=C(O)C(=O)c2ccccc21 [LAWSONE],MIC,[1],2500 µM
O=C1c2ccccc2C(=O)c2ccccc21,MIC,[1],inactive
COc1cc(O)c2c(c1)C(=O)c1cc(C)cc(O)c1C2=O,MIC,[1],inactive
Cc1cc(O)c2c(c1)C(=O)c1cccc(O)c1C2=O,MIC,[1],inactive
CN[C@@H]1[C@H](O[C@H]2[C@H](O[C@H]3[C@H](O)[C@@H](O)[C@H](N=C(N)N)[C@@H](O)[C@@H]3N=C(N)N)O[C@@H](C)[C@]2(O)C=O)O[C@@H](CO)[C@H](O)[C@H]1O [STREPTOMYCIN],Efficacy,[40],75%
same,MIC,[1],10 µM
CC(C)=CC[C@@H](O)C1=CC(=O)c2c(O)ccc(O)c2C1=O [SHIKONIN],MIC,[1],100 µM
O=C1c2ccccc2C(=O)c2c1cc(S(=O)(=O)O)c(O)c2O,MIC,[1],inactive
CC1=CC(=O)c2c(O)cccc2C1=O [PLUMBAGIN],MIC,[1],100 µM

# — ChEMBL document CHEMBL3046367, “Potent and specific bactericidal effect of juglone (5-hydroxy-1,4-naphthoquinone) on the fire blight pathogen Erwinia amylovora” (J Agric Food Chem, 2012)
